Laboratory results from ChEMBL document CHEMBL1142698, “Synthesis and biological evaluation of novel naphthocarbazoles as potential anticancer agents” (J Med Chem, 2005).

Columns and labels:
Assay type in all cases: functional, cell-based
[1] = tested on: L1210; experiment: In vitro antiproliferative activity against murine leukemia L1210 cells; settings: Mus musculus
How it was run: (§1)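 Cells from ATCC grown in RPMI 1640 with 10% fetal calf serum, 2 mM L-glutamine, penicillin/streptomycin and 10 mM HEPES (pH 7.4). Continuous exposure to graded concentrations for four doubling times. MTT added, then 4 h at 37 °C, formazan dissolved in DMSO and optical density read. IC50 is the concentration halving optical density versus untreated controls, from nine serial dilutions in duplicate.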

[2] = tested on: DU-145; experiment: In vitro antiproliferative activity against human prostate cancer DU145 cells; how it was run: as §1
[3] = tested on: HT-29; experiment: In vitro antiproliferative activity against human colon carcinoma HT-29 cells; how it was run: as §1
[4] = tested on: DU-145; experiment: In vitro antiproliferative activity against human prostate cancer DU-145 cells; how it was run: as §1

| IC50 [1] [nM] | IC50 [2] [nM] | IC50 [3] [nM] | IC50 [4] [nM] | Structure (SMILES) |
| --- | --- | --- | --- | --- |
| 3900 | 6800 | – | – | CN1C(=O)c2c(c3c4cc(O)ccc4[nH]c3c3cc4ccccc4cc23)C1=O |
| 1260 | 2310 | 3690 | – | CN1C(=O)c2c(c3c4ccccc4n(CC(O)CO)c3c3cc4ccccc4cc23)C1=O (centres undefined) |
| 34000 | 59700 | 65700 | – | C=CCn1c2ccccc2c2c3c(c4cc5ccccc5cc4c21)C(=O)N(C)C3=O |
| 36 | 108 | – | – | CN(C)CCN1C(=O)c2c(c3c4cc(O)ccc4[nH]c3c3cc4ccccc4cc23)C1=O |
| 5200 | 4700 | – | – | CN1C(=O)c2c(c3c4ccc(O)cc4[nH]c3c3cc4ccccc4cc23)C1=O |
| 1500 | 4500 | – | – | CN(C)CCOc1ccc2c(c1)[nH]c1c3cc4ccccc4cc3c3c(c21)C(=O)N(C)C3=O |
| 2400 | – | – | – | CN1C(=O)c2c(c3c4ccccc4n(CCN4CCOCC4)c3c3cc4ccccc4cc23)C1=O |
| 510 | 1110 | 5500 | – | O=C1c2c(c3c4ccc(O)cc4[nH]c3c3cc4ccccc4cc23)C(=O)N1CCNCCO |
| 290 | 630 | 3760 | – | O=C1c2c(c3c4cc(O)ccc4[nH]c3c3cc4ccccc4cc23)C(=O)N1CCNCCO |
| 10100 | 5600 | – | – | CN1C(=O)c2c(c3c4ccc(O[Si](C)(C)C(C)(C)C)cc4[nH]c3c3cc4ccccc4cc23)C1=O |
| 2400 | 4700 | – | – | CN(C)CCn1c2ccccc2c2c3c(c4cc5ccccc5cc4c21)C(=O)N(C)C3=O |
| 110 | 250 | – | – | CN(C)CCN1C(=O)c2c(c3c4ccc(O)cc4[nH]c3c3cc4ccccc4cc23)C1=O |
| 2900 | – | – | 1100 | CN1C(=O)c2c(c3c4ccccc4[nH]c3c3cc4ccccc4cc23)C1=O |
| 210 | 290 | – | – | CN(C)CCN1C(=O)c2c(c3c4ccccc4[nH]c3c3cc4ccccc4cc23)C1=O |
| 130 | 290 | 840 | – | CN(C)CCCN1C(=O)c2c(c3c4cc(O)ccc4[nH]c3c3cc4ccccc4cc23)C1=O |
| 200 | 6.8 | 1340 | – | O=C1c2c(c3c4ccc(O)cc4[nH]c3c3cc4ccccc4cc23)C(=O)N1C(CO)CO |
| 340 | 760 | 1350 | – | CN(C)CCCN1C(=O)c2c(c3c4ccc(O)cc4[nH]c3c3cc4ccccc4cc23)C1=O |
| 1190 | 2130 | 2880 | – | O=C1c2c(c3c4cc(O)ccc4[nH]c3c3cc4ccccc4cc23)C(=O)N1C(CO)CO |
| 140 | – | – | – | COC1C(O)[C@@H](O)[C@H](n2c3c(Cl)cccc3c3c4c(c5c6cccc(Cl)c6[nH]c5c32)C(=O)NC4=O)O[C@@H]1CO (single isomer, unassigned) [REBECCAMYCIN] |
